According to ChEMBL document CHEMBL1145257, “Synthesis and antibacterial activity of hydrolytically stable (-)-epicatechin gallate analogues for the modulation of beta-lactam resistance in Staphylococcus aureus” (2005):
Converted amounts (≈) assume the structure as drawn.

Legend:
Format in all cases: functional
Staphylococcus aureus [1] = experiment: Minimum inhibitory concentration against methicillin resistant Staphylococcus aureus strain BB 568
In short: (§1)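 Intrinsic activity by broth microdilution. Inoculum about 10⁴ cfu per well in Mueller-Hinton broth with 2% w/v NaCl, doubling dilutions of compound. MIC read after 24 h at 35 °C. S. aureus ATCC29213 served as standard strain.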

Staphylococcus aureus [2] = experiment: Minimum inhibitory concentration against methicillin resistant Staphylococcus aureus strain EMRSA 16; in short: as §1
Staphylococcus aureus [3] = experiment: Minimum inhibitory concentration against methicillin resistant Staphylococcus aureus strain EMRSA 15; in short: as §1
Staphylococcus aureus [4] = experiment: Minimum inhibitory concentration against methicillin resistant Staphylococcus aureus strain BB 568 in combination with oxacillin; Experiment 1
In short: (§2)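 Oxacillin MIC measured with test compound held at a fixed 25 mg/L, using doubling dilutions of oxacillin. Broth microdilution with about 10⁴ cfu per well in Mueller-Hinton broth plus 2% w/v NaCl. MIC read after 24 h at 35 °C. S. aureus ATCC29213 served as standard. Two separate experiments reported.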

Staphylococcus aureus [5] = experiment: Minimum inhibitory concentration against methicillin resistant Staphylococcus aureus strain EMRSA 15 in combination with oxacillin; in short: as §2
Staphylococcus aureus [6] = experiment: Minimum inhibitory concentration against methicillin resistant Staphylococcus aureus strain EMRSA 16 in combination with oxacillin; in short: as §2
Staphylococcus aureus [7] = experiment: Minimum inhibitory concentration against methicillin resistant Staphylococcus aureus strain BB 568 in combination with oxacillin; Experiment 2; in short: as §2
Staphylococcus aureus [8] = experiment: Minimum inhibitory concentration against methicillin resistant Staphylococcus aureus strain BB 568 in combination with oxacillin; in short: as §2
Staphylococcus aureus [9] = experiment: Minimum inhibitory concentration against methicillin resistant Staphylococcus aureus strain EMRSA 16 in combination with oxacillin; Experiment 1; in short: as §2
Staphylococcus aureus [10] = experiment: Minimum inhibitory concentration against methicillin resistant Staphylococcus aureus strain EMRSA 15 in combination with oxacillin; Experiment 2; in short: as §2
Staphylococcus aureus [11] = experiment: Minimum inhibitory concentration against methicillin resistant Staphylococcus aureus strain EMRSA 16 in combination with oxacillin; Experiment 2; in short: as §2
Staphylococcus aureus [12] = experiment: Minimum inhibitory concentration against methicillin resistant Staphylococcus aureus strain EMRSA 15 in combination with oxacillin; Experiment 1; in short: as §2

With `O=C(N[C@@H]1Cc2c(O)cc(O)cc2O[C@@H]1c1ccc(O)c(O)c1)c1cc(O)c(O)c(O)c1` as the compound, how does the MIC (Staphylococcus aureus [1]) read?
Its MIC is 256 µg/mL (≈ 580 µM).

And the MIC (Staphylococcus aureus [2])?
The MIC was 128 µg/mL (≈ 290 µM).

And the MIC (Staphylococcus aureus [3])?
The MIC was 256 µg/mL (≈ 580 µM).

And the MIC (Staphylococcus aureus [4])?
Its MIC is 4 µg/mL.

And the MIC (Staphylococcus aureus [5])?
Its MIC is no more than 0.5 µg/mL.

And the MIC (Staphylococcus aureus [6])?
The MIC was 1 µg/mL.

And the MIC (Staphylococcus aureus [7])?
Its MIC is 8 µg/mL.

Which results are given for `O=C(N[C@H]1Cc2c(O)cc(O)cc2O[C@@H]1c1ccc(O)c(O)c1)c1cc(O)c(O)c(O)c1`?
MIC (Staphylococcus aureus [8]): 64 µg/mL; MIC (Staphylococcus aureus [1]): 256 µg/mL (≈ 580 µM); MIC (Staphylococcus aureus [2]): 128 µg/mL (≈ 290 µM); MIC (Staphylococcus aureus [9]): 256 µg/mL; MIC (Staphylococcus aureus [3]): 256 µg/mL (≈ 580 µM); MIC (Staphylococcus aureus [10]): 4 µg/mL; MIC (Staphylococcus aureus [11]): 512 µg/mL; MIC (Staphylococcus aureus [12]): 2 µg/mL

What does the source list for `Cc1onc(-c2ccccc2)c1C(=O)N[C@@H]1C(=O)N2[C@@H]1SC(C)(C)[C@@H]2C(=O)O` [OXACILLIN]?
MIC (Staphylococcus aureus [1]): 256 µg/mL (≈ 638 µM); MIC (Staphylococcus aureus [2]): 512 µg/mL (≈ 1280 µM); MIC (Staphylococcus aureus [3]): 32 µg/mL (≈ 79.7 µM)
